Rows were chosen to be rich in hits. Some 1.3% of all compounds tested hit in one or more screens of this group.
LANA DNA inh: inhibitors of KSHV LANA C-terminal domain DNA binding | MBP-C-LANA/FAM-LBS DNA binding, fluorescence polarization | inhibition, % at 9 µM | 0.078% of 340,000 active | AID 504423;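 active = highest replicate inhibition at or above 60% at 9 µM, even if other replicates fall short; inactive = all replicates below 60% inhibition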;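 also: 0% = neutral control wells and 100% = 4 µM acridine orange control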
Keap1 Nrf2 FP: disrupts human Keap1 binding to Nrf2 peptide; Q14145; Keap1 Kelch-Nrf2 peptide fluorescence polarization, 1536-well; inhibition, % at 9.4 µM; 0.15% of 340,000 active; AID 504523; in the data active = inhibition above about 12%;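 also: human Keap1 Kelch domain with fluorescein labeled Nrf2 9mer peptide probe; 0% = neutral control wells and 100% = peptide positive control; higher means more block of Keap1 binding to Nrf2 peptide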
Target sequence (Q14145 whole entry, looked up, the tested form may be a part): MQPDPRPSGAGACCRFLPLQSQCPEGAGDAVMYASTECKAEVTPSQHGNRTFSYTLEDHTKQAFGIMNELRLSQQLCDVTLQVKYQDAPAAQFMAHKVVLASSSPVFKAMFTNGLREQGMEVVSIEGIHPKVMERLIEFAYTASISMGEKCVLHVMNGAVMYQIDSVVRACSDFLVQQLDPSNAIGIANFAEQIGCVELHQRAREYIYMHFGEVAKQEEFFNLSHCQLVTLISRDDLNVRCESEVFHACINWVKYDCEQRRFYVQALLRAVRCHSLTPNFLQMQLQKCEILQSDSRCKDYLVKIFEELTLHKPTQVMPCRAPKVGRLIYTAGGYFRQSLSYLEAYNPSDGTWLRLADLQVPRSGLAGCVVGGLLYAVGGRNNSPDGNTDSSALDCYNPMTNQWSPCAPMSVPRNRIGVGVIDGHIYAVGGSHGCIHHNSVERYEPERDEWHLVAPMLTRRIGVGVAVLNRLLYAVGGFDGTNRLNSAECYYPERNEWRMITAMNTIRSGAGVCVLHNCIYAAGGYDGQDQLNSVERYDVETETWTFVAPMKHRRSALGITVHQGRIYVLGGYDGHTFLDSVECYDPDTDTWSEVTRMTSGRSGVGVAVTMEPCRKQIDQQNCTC
RTF Ca sens inh: cardiac RTF calcium desensitization. 0.12% of 340,000 active. AID 493244. IANBD-labeled cardiac RTF, Ca2+ fluorescence. inhibition, % at 7.15 µM;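 active = inhibition above the mean inhibition of all tested compounds plus 3 SD, cut at about 17% in these data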;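 also: assay run at fixed EC70 calcium of 1.6 mM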
CAL PDZ FP-1: blocks peptide binding to human CAL PDZ domain; Q9HD26; purified CAL PDZ, TMR-peptide fluorescence polarization, 1 h; inhibition, % at 20 µM; 0.02% of 330,000 active;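 active = highest replicate inhibition of at least 40%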;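 also: plate controls were DMSO neutral control wells for no effect and unlabeled competitor peptide control wells for full effect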
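material = purified tagged CAL PDZ domain construct (CerCALP) | buffer or medium = sodium phosphate/NaCl buffer pH 7.4 with TCEP, IgG, Thesit | reagent = TMR-labelled reporter peptide T*-PRC34 bound in PDZ groove | incubation = 1 h room-temperature incubation prior to read | measured by = fluorescence polarization (mP) | evaluation = percent inhibition from loss of millipolarization | control set = unlabelled peptide and DMSO controls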
CAL PDZ FP-2: CAL PDZ (human) peptide binding inhibition | purified CAL PDZ, TMR-peptide fluorescence polarization, 1 h | AID 602252 | inhibition, % at 24.9 µM | 0.92% of 300,000 active | Q9HD26;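 active = mean inhibition of at least 30% with at least half of replicates also reaching 30%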;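 also: 0% = DMSO neutral control and 100% = excess unlabeled competitor peptide PRC23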
RTF Ca sens act: cardiac RTF calcium sensitization. AID 493008. IANBD-labeled TnC RTF fluorescence at EC20 calcium; 0% EC20 calcium, 100% full calcium. activation, % at 7.2 µM. 0.24% of 340,000 active;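 active = activation above the mean over all tested compounds plus 3 SD, cut at about 30% in these data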;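 also: rise in fluorescence read as greater calcium sensitivity of cardiac thin filaments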
* hit, by the source's call; · = no result shown; + = active, no number.

SMILES | LANA DNA inh | Keap1 Nrf2 FP | RTF Ca sens inh | CAL PDZ FP-1 | CAL PDZ FP-2 | RTF Ca sens act
Cc1cccc(N(C)C(=O)CN(C)S(=O)(=O)c2ccc3c(c2)c(=O)n(C)c(=O)n3C)c1 | 2 | -3 | 10 | 0 | 3 | -6
N=c1sccn1CC(=O)Nc1cccc(Oc2ccccc2)c1 | 1 | -5 | -1 | · | 38* | 3
CC(C)(C)C(=O)Nc1sc(-c2ccccc2)cc1C(=O)O | -9 | 0 | 2 | 0 | -7 | -4
CC1CN(C(=O)c2cccc(S(=O)(=O)Nc3cc(Cl)ccc3Cl)c2)CC(C)O1 (centres undefined) | -1 | -2 | -4 | -1 | 79* | 3
Cc1oc(-c2ccccc2)nc1C(=O)OCC(=O)NC(=O)NCC(C)C | 2 | -4 | -3 | 0 | 37* | 4
COc1ccc(C(=O)NCC(=O)OCc2ccc(Cl)cc2Cl)cc1OC | -1 | 5 | -5 | 0 | · | -1
CC(C)(CNC(=O)c1cc2ccccc2o1)N1CCOCC1 | 0 | 2 | -8 | 0 | 67* | -2
CCOc1ccc(Nc2ccc(N)c(S(=O)(=O)O)c2)cc1 | 88* | 7 | -2 | 1 | 1 | -3
O=C(Cn1ccc([N+](=O)[O-])n1)NCc1ccco1 | 1 | 2 | 3 | -2 | -1 | -3
N/C(Cc1ccccc1Sc1ccccc1)=N\O | 2 | 2 | -8 | 0 | -3 | 1
CC1CN(S(=O)(=O)c2cc(C(=O)N3CCCCC3C)ccc2Cl)CC(C)O1 (centres undefined) | -1 | -6 | -6 | -1 | -4 | -4
CN(c1ccccc1)S(=O)(=O)c1cccc(C(=O)N2CCCCCC2)c1 | -1 | 0 | 2 | -1 | 39* | 1
COc1ccccc1OCCC(=O)OCC(=O)Nc1ccc(Br)cc1F | 2 | -3 | -10 | -1 | 54* | -1
COc1ccccc1N1CC(C)(C)C(=O)N(C(=O)c2c(F)cccc2Cl)C1=S | -1 | -4 | -23 | -1 | 81* | 10
COc1ccc(NC(=O)N2CCN(S(C)(=O)=O)CC2)c(OC)c1 | 0 | -2 | -8 | -3 | 38* | 4
CC(=O)Nc1ccc(NC(=O)COC(=O)c2ccc(S(=O)(=O)N(C)c3ccccc3)cc2)cc1 | 0 | 3 | 3 | 0 | · | -5
Cc1sc2nc(COC(=O)c3cccc(OC(F)F)c3)[nH]c(=O)c2c1C | 0 | 0 | 0 | 0 | 56* | 4
CC(=O)Nc1cccc(NC(=O)c2cccc(-c3ccc(O)cc3)c2)c1 | 0 | -5 | -10 | -4 | -2 | 7
Cc1ccc(S(=O)(=O)/N=C2/NC(=O)/C(=C\c3cc(Br)cc(Br)c3O)S2)cc1 | -16 | -74 | -92 | -6 | -36 | 63*
Cc1ccc(N2CC(C(=O)Nc3ccc(N(C)C)cc3)CC2=O)cc1C (centres undefined) | 3 | -4 | -8 | 1 | 60* | 1
COc1ccc(OCC(NS(=O)(=O)c2ccc(-n3cnnn3)cc2)C(C)C)cc1 (centres undefined) | -1 | 1 | -3 | -1 | 0 | -7
CCc1ccc(/C=N/N2CCN(c3ccccn3)CC2)cc1 | 0 | 2 | 1 | 1 | -3 | -8
CCOc1ccc(NC(=O)CNC(=O)c2ccco2)cc1 | -1 | 5 | 7 | -1 | -1 | -3
CC(=O)c1cccc(CN2CCN(Cc3ccc(F)cc3)C(CCO)C2)c1 (centres undefined) | 0 | -7 | 7 | -4 | 0 | -6
O=C(COC(=O)CN1C(=O)c2ccccc2C1=O)Nc1ccc(S(=O)(=O)N2CCCC2)cc1 | -1 | 0 | 2 | · | 35* | -3
CCn1c(=O)cc(OCC(=O)Nc2cccc(C)n2)c2ccccc21 | 0 | 7 | -15 | -1 | -1 | 10
Cc1cc(/C=C(\C#N)C(=O)O)c(C)n1-c1ccc(Br)cc1 | -1 | -1 | 1 | -2 | + | 6
NCC1CC2c3ccccc3C1c1ccccc12 (centres undefined) | 0 | 1 | 2 | · | 92* | -1
CCOC(=O)[C@H]1[C@H]2COc3cc(OC)ccc3[C@@H]2N2C(=O)c3cc(F)c(F)cc3NC(=O)[C@@]12C | -1 | 3 | 3 | 0 | 1 | -7
CCCNC(=O)c1onc(CSc2ccc(F)cc2)c1C(=O)NCCOC | 0 | -3 | -1 | 1 | -2 | 1

Bioassay records: PubChem, several laboratories
